# Reference: ChEMBL document CHEMBL3272325, “Structure-activity relationships of dimeric Catharanthus alkaloids. 1. Deacetylvinblastine amide (vindesine) sulfate” (J Med Chem, 1978)
# Legend:
# [1] = system: B16; experiment: Antitumor activity against mouse B16 cells allografted in B6D2F1 mouse assessed as mean survival time at 3 mg/kg/day, ip administered on day 5, 9 and 13 (reference value: 20.0 days); type: functional; settings: route intraperitoneal
# Outline: (§1)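 Male B6D2F1 mice implanted ip on day 0 with 0.25 mL of a 20% (w/v) B16 melanoma brei. Alkaloid sulfate salts given ip on days 1, 5, 9 or on days 5, 9, 13, groups of 10, against 30 untreated controls. Read-outs: median survival time with range of individual deaths, and percent increase in life span, with survivors counted on day 56.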
# [2] = Toxicity in ip dosed mouse allografted with mouse P1534(J) cells administered from day 1 to day 9; type: organism-based; settings: in vivo, read-out: MNTD
# Outline: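 P1534(J) leukemia implanted subcutaneously in mice. Sulfate salts given ip daily on days 1-9. Read-out was percent inhibition of tumor growth relative to untreated controls. The highest nontoxic dose was recorded.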
# [3] = system: Friend murine leukemia virus; experiment: Antimicrobial activity against Friend leukemia virus infected in mouse assessed as inhibition of spleen enlargement at 0.2 mg/kg/day, iv for 10 days relative to untreated control; type: functional; settings: 240 h
# Outline: (§2)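 DBA/2 mice bearing Friend leukemia virus were dosed iv for 10 days. Spleen enlargement was compared with untreated controls.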
# [4] = system: P388; experiment: Antitumor activity against mouse P388 cells allografted in mouse assessed as increase in life span at 1.8 mg/kg/day, ip after 1 day; type: functional; settings: 24 h, route intraperitoneal
# Outline: (§3)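 P388 ascites implanted ip in mice, 10 animals per group. Sulfate salts given ip either daily on days 1-9 or as a single dose on day 1. Median life span was calculated using all deaths and survivors. Percent increase in life span was taken over untreated controls. The highest nontoxic dose was noted.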
# [5] = Acute toxicity in rat; type: organism-based; settings: in vivo
# [6] = system: B16; experiment: Antitumor activity against mouse B16 cells allografted in C57Bl/6 mouse assessed as increase in life span at 0.9 mg/kg/day, ip administered on day 1, 5 and 9 measured for 61 days relative to control; type: functional; settings: route intraperitoneal
# Outline: (§4)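 C57BL/6 mice implanted ip with 0.5 mL of B16 melanoma brei. Alkaloid sulfate salts given ip on days 1, 5, 9 or on days 5, 9, 13. Percent increase in life span measured against controls; experiment ended at 61 days.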
# [7] = system: P388; experiment: Antitumor activity against mouse P388 cells allografted in mouse assessed as increase in life span at 6 mg/kg/day, ip after 1 day; type: functional; settings: 24 h, route intraperitoneal; outline: as §3
# [8] = system: B16; experiment: Antitumor activity against mouse B16 cells allografted in B6D2F1 mouse assessed as increase in life span at 3 mg/kg/day, ip administered on day 1, 5 and 9 measured for 56 days relative to untreated control; type: functional; settings: route intraperitoneal; outline: as §1
# [9] = system: Rhesus monkey; experiment: Neurotoxicity in iv dosed monkey assessed as peripheral neuropathy; settings: in vivo
# [10] = system: B16; experiment: Antitumor activity against mouse B16 cells allografted in B6D2F1 mouse assessed as mean survival time at 1.08 mg/kg/day, ip administered on day 1, 5 and 9 (reference value: 20.0 days); type: functional; settings: route intraperitoneal; outline: as §1
# [11] = system: B16; experiment: Antitumor activity against mouse B16 cells allografted in B6D2F1 mouse assessed as increase in life span at 0.389 mg/kg/day, ip administered on day 5, 9 and 13 measured for 56 days relative to untreated control; type: functional; settings: route intraperitoneal; outline: as §1
# [12] = Toxicity in ip dosed mouse allografted with mouse p388 cells administered from day 1 to day 9; type: organism-based; settings: in vivo, read-out: MNTD; outline: as §3
# [13] = system: B16; experiment: Antitumor activity against mouse B16 cells allografted in B6D2F1 mouse assessed as increase in life span at 0.648 mg/kg/day, ip administered on day 5, 9 and 13 measured for 56 days relative to untreated control; type: functional; settings: route intraperitoneal; outline: as §1
# [14] = system: Friend murine leukemia virus; experiment: Antimicrobial activity against Friend leukemia virus infected in mouse assessed as inhibition of spleen enlargement at 0.25 mg/kg/day, iv for 10 days relative to untreated control; type: functional; settings: 240 h; outline: as §2
# [15] = system: P388; experiment: Antitumor activity against mouse P388 cells allografted in mouse assessed as increase in life span at 4 mg/kg/day, ip after 1 day; type: functional; settings: 24 h, route intraperitoneal; outline: as §3
# [16] = system: P388; experiment: Antitumor activity against mouse P388 cells allografted in mouse assessed as increase in life span at 0.4 mg/kg/day, ip administered from day 1 to day 9 relative to untreated control; type: functional; settings: route intraperitoneal; outline: as §3
# [17] = system: B16; experiment: Antitumor activity against mouse B16 cells allografted in C57Bl/6 mouse assessed as mean survival time at 0.9 mg/kg/day, ip administered on day 1, 5 and 9 (reference value: 24.6 days); type: functional; settings: route intraperitoneal
# [18] = system: P388; experiment: Antitumor activity against mouse P388 cells allografted in mouse assessed as increase in life span at 2.7 mg/kg/day, ip after 1 day; type: functional; settings: 24 h, route intraperitoneal; outline: as §3
# [19] = system: Gallus gallus; experiment: Neurotoxicity in iv dosed chicken assessed as neuromuscular disturbance by measuring loss of balance; type: organism-based; settings: in vivo
# [20] = system: B16; experiment: Antitumor activity against mouse B16 cells allografted in C57Bl/6 mouse assessed as increase in life span at 0.9 mg/kg/day, ip administered on day 5, 9 and 13 measured for 61 days relative to control; type: functional; settings: route intraperitoneal; outline: as §4
# [21] = system: B16; experiment: Antitumor activity against mouse B16 cells allografted in B6D2F1 mouse assessed as increase in life span at 1.8 mg/kg/day, ip administered on day 1, 5 and 9 measured for 56 days relative to untreated control; type: functional; settings: route intraperitoneal; outline: as §1
# [22] = system: P388; experiment: Antitumor activity against mouse P388 cells allografted in mouse assessed as increase in life span at 9 mg/kg/day, ip after 1 day; type: functional; settings: 24 h, route intraperitoneal; outline: as §3
# [23] = Acute toxicity in ip dosed mouse; type: organism-based; settings: in vivo
# [24] = system: B16; experiment: Antitumor activity against mouse B16 cells allografted in B6D2F1 mouse assessed as increase in life span at 1.8 mg/kg/day, ip administered on day 5, 9 and 13 measured for 56 days relative to untreated control; type: functional; settings: route intraperitoneal; outline: as §1
# [25] = system: B16; experiment: Antitumor activity against mouse B16 cells allografted in B6D2F1 mouse assessed as mean survival time at 0.648 mg/kg/day, ip administered on day 1, 5 and 9 (reference value: 20.0 days); type: functional; settings: route intraperitoneal; outline: as §1
# [26] = system: P388; experiment: Antitumor activity against mouse P388 cells allografted in mouse assessed as increase in life span at 13.5 mg/kg/day, ip after 1 day; type: functional; settings: 24 h, route intraperitoneal
# [27] = Antitumor activity against mouse P1534(J) cells allografted in mouse assessed as tumor growth inhibition at 0.25 mg/kg/day, ip administered from day 1 to day 9 relative to unreated control; type: functional; settings: P1534J, route intraperitoneal, read-out: TGI
# Outline: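 P1534(J) leukemia implanted subcutaneously in mice; sulfate salts given ip on days 1-9. Read-out is percent inhibition of tumor growth versus untreated controls.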
# [28] = system: B16; experiment: Antitumor activity against mouse B16 cells allografted in B6D2F1 mouse assessed as mean survival time at 0.648 mg/kg/day, ip administered on day 5, 9 and 13 (reference value: 20.0 days); type: functional; settings: route intraperitoneal; outline: as §1
# [29] = system: Homo sapiens; experiment: Neurotoxicity in human assessed as neutropenia at 3 to 4 mg/m'2, iv once weekly dosed through push technique; type: toxicity, organism-based; settings: in vivo
# [30] = system: B16; experiment: Antitumor activity against mouse B16 cells allografted in C57Bl/6 mouse assessed as mean survival time at 0.9 mg/kg/day, ip administered on day 5, 9 and 13 (reference value: 21.5 days); settings: route intraperitoneal
# [31] = system: B16; experiment: Antitumor activity against mouse B16 cells allografted in B6D2F1 mouse assessed as mean survival time at 3 mg/kg/day, ip administered on day 1, 5 and 9 (reference value: 20.0 days); type: functional; settings: route intraperitoneal; outline: as §1
compound,measurement,setting,value
CC[C@]1(O)C[C@@H]2CN(CCc3c([nH]c4ccccc34)[C@@](C(=O)OC)(c3cc4c(cc3OC)N(C)[C@H]3[C@@](O)(C(N)=O)[C@H](O)[C@]5(CC)C=CCN6CC[C@]43[C@@H]65)C2)C1.O=S(=O)(O)O [VINDESINE SULFATE],MST,[1],29.5 days
same,MTD,[2],0.25 mg/kg/day
same,inhibition in vivo at 0.2 mg/kg/day,[3],80%
same,ILS at 1.8 mg/kg/day,[4],54%
same,LD50,[5],2 mg/kg
same,ILS at 0.9 mg/kg/day,[6],60%
same,ILS at 6 mg/kg/day,[7],109%
same,ILS at 3 mg/kg/day,[8],138%
same,Activity,[9],Non-toxic
same,MST,[10],42 days
same,ILS at 0.389 mg/kg/day,[11],25%
same,MTD,[12],0.9 mg/kg/day
same,ILS at 0.648 mg/kg/day,[13],35%
same,inhibition in vivo at 0.25 mg/kg/day,[14],90%
same,ILS at 4 mg/kg/day,[15],77%
same,ILS at 0.4 mg/kg/day,[16],172%
same,MST,[17],39.3 days
same,ILS at 2.7 mg/kg/day,[18],95%
same,Activity,[19],Non-toxic
same,ILS at 0.9 mg/kg/day,[20],78%
same,ILS at 1.8 mg/kg/day,[21],142%
same,ILS at 9 mg/kg/day,[22],190%
same,LD50,[23],6.3 mg/kg
same,ILS at 1.8 mg/kg/day,[24],90%
same,MST,[25],35 days
same,ILS at 13.5 mg/kg/day,[26],231%
same,inhibition in vivo at 0.25 mg/kg/day,[27],100%
same,MST,[28],27 days
same,Activity,[29],Toxic
same,MST,[30],38.3 days
same,MST,[31],47.5 days
